pEC50: −log10 of the molar value.
Biological target: Cannabinoid receptor 2 (Homo sapiens, UniProt P34972)
Experiment: Agonist activity at human recombinant cannabinoid CB2 receptor expressed in CHO cells by [35S]GTPgammaS binding assay
Procedure, shortened: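 hCB2 [35S]GTPγS binding concentration–response curves, run only for ligands giving over 50% relative activity at 10 µM. logEC50 and Emax come from nonlinear regression fitted to a sigmoidal concentration–response equation. Emax is given as percent of the 10 nM HU-210 response. Mean SEM of at least three experiments in duplicate.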

Cannabinoid receptor 2, sequence (P34972 whole entry): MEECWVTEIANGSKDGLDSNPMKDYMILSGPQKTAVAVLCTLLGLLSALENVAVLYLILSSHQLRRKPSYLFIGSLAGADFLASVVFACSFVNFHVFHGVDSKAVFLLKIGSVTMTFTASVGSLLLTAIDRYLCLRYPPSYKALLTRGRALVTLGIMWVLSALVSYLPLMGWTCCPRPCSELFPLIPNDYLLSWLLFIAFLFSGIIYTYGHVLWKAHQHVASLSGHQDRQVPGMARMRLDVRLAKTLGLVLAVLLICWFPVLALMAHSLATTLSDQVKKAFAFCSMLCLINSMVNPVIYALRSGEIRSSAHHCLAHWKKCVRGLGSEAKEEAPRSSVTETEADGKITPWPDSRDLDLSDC

Structure (SMILES) | pEC50
COc1ccccc1Nc1ccc2ccccc2n1 | 5.30
FC(F)(F)c1ccccc1Nc1ccc2ccccc2n1 | 5.20
FC(F)(F)c1cccc(Nc2ncc3ccccc3n2)c1 | 5.50
Clc1ccccc1Nc1ccc2ccccc2n1 | 5.20
O=C(NCC1CCCCC1)c1cnc(Nc2cccc(C(F)(F)F)c2)c2ccccc12 | 5.80
O=C(NC1CCCCC1)c1cnc(Nc2cccc(C(F)(F)F)c2)c2ccccc12 | 5.70
c1ccc2nc(NC3CCCCC3)ccc2c1 | 5.20
FC(F)(F)c1cccc(Nc2ccnc3ccccc23)c1 | 5.50
FC(F)(F)c1cccc(Nc2cnc3ccccc3n2)c1 | 5.40
O=C(c1cnc(Nc2cccc(C(F)(F)F)c2)c2ccccc12)N1CCOCC1 | 7.80
c1ccc(Sc2ccc3ccccc3n2)cc1 [2-Phenylsulfanyl-Quinoline] | 5.40

Other lines, results leading:

pEC50 | Structure (SMILES)
5.70 | COc1ccc(Nc2ccc3ccccc3n2)cc1 [2-(4''-Methoxyanilino)Quinoline]
5.80 | FC(F)(F)c1cccc(Nc2nccc3ccccc23)c1
5.70 | Clc1ccc(Nc2ccc3ccccc3n2)cc1 [N-(4-chlorophenyl)quinolin-2-amine]
5.60 | Clc1cccc(Nc2ccc3ccccc3n2)c1
5.60 | COc1cccc(Nc2ccc3ccccc3n2)c1
5.60 | FC(F)(F)c1cccc(Nc2ncnc3ccccc23)c1
5.90 | FC(F)(F)c1cccc(Nc2ccc3ccccc3n2)c1
5.70 | Brc1cccc(Nc2ccc3ccccc3n2)c1

Biological target: Cannabinoid receptor 1 (Rattus norvegicus, UniProt P20272)
Sequence (P20272 whole entry): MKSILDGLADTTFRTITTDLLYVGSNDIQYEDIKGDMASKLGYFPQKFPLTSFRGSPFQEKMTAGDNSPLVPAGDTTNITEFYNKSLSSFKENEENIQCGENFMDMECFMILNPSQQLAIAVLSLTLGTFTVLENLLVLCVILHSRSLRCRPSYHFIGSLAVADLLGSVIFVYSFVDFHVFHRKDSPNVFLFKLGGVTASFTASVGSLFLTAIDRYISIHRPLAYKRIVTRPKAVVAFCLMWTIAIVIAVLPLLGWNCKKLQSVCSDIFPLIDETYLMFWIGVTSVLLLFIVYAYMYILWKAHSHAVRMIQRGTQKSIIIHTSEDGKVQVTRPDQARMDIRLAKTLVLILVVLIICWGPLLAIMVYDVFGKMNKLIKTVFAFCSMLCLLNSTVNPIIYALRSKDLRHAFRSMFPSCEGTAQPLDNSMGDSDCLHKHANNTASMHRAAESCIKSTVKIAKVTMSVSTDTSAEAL
Experiment: Antagonist activity at rat cannabinoid CB1 receptor in Wistar rat cerebellar membranes by [35S]GTPgammaS binding assay
Procedure, shortened: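 Non-recombinant rat cerebellar membrane fractions, [35S]GTPγS binding. Compounds screened at a single concentration for their ability to antagonise the response to 10 nM HU-210 agonist.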

Structure (SMILES) | pEC50
O=C(c1cnc(Nc2cccc(C(F)(F)F)c2)c2ccccc12)N1CCOCC1 | 5.00

From BindingDB's records for doi:10.1016/j.bmc.2010.11.059 (University of Eastern Finland, 2011)
